Broadly, the ED50 is the midpoint of the dose-response relation. For orientation: Ki means the equilibrium dissociation constant of an inhibitor or competing ligand from its target. A high value points to lower affinity.

Holding throughout (format): functional
The species named for assay [1] is Rattus norvegicus. Kind of assay: Ability to antagonize saccharin-induced drinking (palatability-induced ingestion) in rats. In a few lines:
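Long-Evans hooded male rats (400–600 g, n=24), individually housed, given 2 h weekday access to 0.01 M sodium saccharin; water and chow free except 0.5 h before and during access. Drug ip, 1 mL/kg, 0.5 h before access. Intake expressed as ratio to nearest noninjection (Thursday) control, normalized to distilled-water group = 100%; mean of four to six rats; ED50 with 95% confidence limits.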

The species named for assay [2] is Mus musculus. Kind of assay: Ability to antagonize p-chloroamphetamine-induced depletion of brain serotonin in mouse. An outline of the steps:
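Male albino mice (16–20 g), groups of five; compound given ip as aqueous solution, then 1 h later p-chloroamphetamine HCl 20.6 mg/kg ip. Decapitation 6 h after that; whole brains frozen on dry ice, stored at -15 °C, serotonin measured by HPLC with electrochemical detection. ED50 from dose-response.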

The subject of assay [3] is Mus musculus. Kind of assay: Antagonistic activity against acetic acid induced abdominal constriction (writhing) in mice, when administered in combination with 0.2 mg/kg of morphine. Conditions: Abdomen. An outline of the steps:
(§1)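 Male CF-1 mice (~20 g), fasted overnight, five per point, each used once. Drug given sc in distilled water, 10 mL/kg, 20 min before 0.6% acetic acid ip (10 mL/kg). Writhes counted for 10 min starting 5 min after acid. Percent inhibition versus same-day controls; ED50 by probit least-squares of log dose.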

Assay [4] is filed under the species Mus musculus. Kind of assay: Inhibition of serotonin uptake carrier in mice.
Assay [5] is filed under the species Mus musculus. Kind of assay: Antagonistic activity against acetic acid induced abdominal constriction (writhing) in mice. The note with it: Abdomen. In a few lines: as §1
For orientation: Writhing tests count abdominal constrictions after an irritant is injected.

For the molecule `CNCC[C@@H](Oc1ccc(C(F)(F)F)cc1)c1ccccc1` [R-FLUOXETINE], the 50% effective dose (ED50) in assay [1] is 6.1 mg/kg; in assay [2], 1.2 mg/kg; in assay [3], 3.6 mg/kg; in assay [5], 15.3 mg/kg. The inhibition constant Ki in assay [4] was 21 nM.

`CNCC[C@H](Oc1ccc(C(F)(F)F)cc1)c1ccccc1`: the 50% effective dose (ED50) worked out at 4.9 mg/kg in assay [1], 2.1 mg/kg in assay [2], 5.7 mg/kg in assay [3] and 25.7 mg/kg in assay [5]. In addition, in assay [4], the inhibitory constant (Ki) stood at 33 nM.

These data come from ChEMBL document CHEMBL1124157, “Absolute configurations and pharmacological activities of the optical isomers of fluoxetine, a selective serotonin-uptake inhibitor” (J Med Chem, 1988).
